Measured values from different studies.
Protocols differ between the studies behind these lines.
Observed: cell growth or viability

CC(=O)c1c(C)c2cnc(Nc3ccc(N4CCNCC4)cn3)nc2n(C2CCCC2)c1=O — GI50 (BT-474; resazurin): 0.2 µM
CCCCCCCCCC(=O)N[C@@H](Cc1c[nH]c2ccccc12)C(=O)N[C@H](CC(N)=O)C(=O)N[C@@H](CC(=O)O)C(=O)N[C@@H]1C(=O)NCC(=O)N[C@@H](CCCNC(=O)CCC(=O)N2Cc3ccccc3-c3c(nnn3CCC[C@H](NC(=O)CCCCC[N+]3=C(C=CC4=CC(=CC=C5N(C)c6ccccc6C5(C)C)CCC4)C(C)(C)c4ccccc43)C(=O)NCCCCNC(=O)CCC(=O)N3Cc4ccccc4-c4c(nnn4CCOCCOCCOCCNC(=O)CN4CCN(CC(=O)NCCNC(=O)c5cccc(O)c5O)CCN(CC(=O)NCCNC(=O)c5cccc(O)c5O)CCN(CC(=O)NCCNC(=O)c5cccc(O)c5O)CC4)-c4ccccc43)-c3ccccc32)C(=O)N[C@@H](CC(=O)O)C(=O)N[C@H](C)C(=O)N[C@@H](CC(=O)O)C(=O)NCC(=O)N[C@H](CO)C(=O)N[C@@H]([C@H](C)CC(=O)O)C(=O)N[C@@H](CC(=O)c2ccccc2N)C(=O)O[C@@H]1C — Kb (KB 3-1; WST-1): > 64 µM
Oc1nc(-c2ccc(C(F)(F)F)cc2)nc2c1CSCC2 — IC50 (MB002; 7 days): > 10 µM
CC(C)C[C@H](NC(=O)[C@H](Cc1ccccc1)NC(=O)c1cnccn1)B(O)O — IC50 (SW948; ATP luminescence): 0.012 µM
CC(=O)OC[C@H]1O[C@@H]([S-])[C@H](OC(C)=O)[C@@H](OC(C)=O)[C@@H]1OC(C)=O.CCP(CC)CC.[Au+] — Kb (KB 3-1; WST-1): 0.1 µM
CC(C)C[C@H](NC(=O)[C@H](Cc1ccccc1)NC(=O)c1cnccn1)B(O)O — IC50 (MB002; 7 days): 0.00313 µM
COc1cc(Nc2nccc(-c3cnn4nc(OC)ccc34)n2)cc(C(F)(F)F)c1 — IC50 (SK-LU-1; ATP luminescence): 1.1 µM
CCNc1nc(Nc2cc(F)c(C(=O)N3CCOCC3)cc2OC)ncc1C(F)(F)F — IC50 (MB002; 7 days): > 10 µM
CC(=O)Nc1cccc(-n2c(=O)n(C3CC3)c(=O)c3c(Nc4ccc(I)cc4F)n(C)c(=O)c(C)c32)c1 — viability (Calu-6; resazurin; 0.1 µM; 72 h): 62.6%
COc1cc2c(Nc3ccc(Br)cc3F)ncnc2cc1OCC1CCN(C)CC1 — GI50 (BT-474; ATP luminescence; 72 h): 5.91 µM
